The record followed here is ChEMBL document CHEMBL2375356, “Design, synthesis and biological evaluation of new classes of thieno[3,2-d]pyrimidinone and thieno[1,2,3]triazine as inhibitor of vascular endothelial growth factor receptor-2 (VEGFR-2)” (Eur J Med Chem, 2013).

The source made the active and inactive calls. No cut-off for these calls is given here.

Data set [1] concerns the target T1, Tyrosine-protein kinase receptor TYRO3 (Homo sapiens) (UniProt Q06418).
T1 sequence (whole entry): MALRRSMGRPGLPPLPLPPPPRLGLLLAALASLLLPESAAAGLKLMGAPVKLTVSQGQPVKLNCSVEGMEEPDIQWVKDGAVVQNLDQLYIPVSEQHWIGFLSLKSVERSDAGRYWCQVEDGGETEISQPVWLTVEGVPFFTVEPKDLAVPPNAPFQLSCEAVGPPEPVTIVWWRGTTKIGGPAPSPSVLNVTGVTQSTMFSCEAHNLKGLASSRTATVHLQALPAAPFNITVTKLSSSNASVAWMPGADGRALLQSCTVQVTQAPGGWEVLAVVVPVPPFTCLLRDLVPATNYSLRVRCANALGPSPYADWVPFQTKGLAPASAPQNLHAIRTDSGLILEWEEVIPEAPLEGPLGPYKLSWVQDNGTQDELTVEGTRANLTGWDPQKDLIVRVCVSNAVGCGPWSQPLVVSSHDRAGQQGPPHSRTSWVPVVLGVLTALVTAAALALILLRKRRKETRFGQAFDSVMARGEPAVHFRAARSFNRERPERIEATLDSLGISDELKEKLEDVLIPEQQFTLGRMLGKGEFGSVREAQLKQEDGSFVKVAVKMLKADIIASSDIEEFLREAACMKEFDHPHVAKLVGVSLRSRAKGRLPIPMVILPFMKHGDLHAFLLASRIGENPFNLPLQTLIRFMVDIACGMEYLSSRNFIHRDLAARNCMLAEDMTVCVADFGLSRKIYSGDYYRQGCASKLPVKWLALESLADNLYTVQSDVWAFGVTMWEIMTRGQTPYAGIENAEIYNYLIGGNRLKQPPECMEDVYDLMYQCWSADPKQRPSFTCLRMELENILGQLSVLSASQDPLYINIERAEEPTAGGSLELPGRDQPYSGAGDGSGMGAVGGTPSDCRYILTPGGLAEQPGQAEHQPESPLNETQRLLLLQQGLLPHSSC
Put plainly: Inhibition of DTK phosphorylation in growth factor-stimulated HUVEC at 3 uM after 24 hrs.

Data set [2] addresses Vascular endothelial growth factor receptor 1 (Homo sapiens) (UniProt P17948). Description: Inhibition of VEGFR1 phosphorylation in growth factor-stimulated HUVEC at 3 uM after 24 hrs.
For data set [3], the target named is Epidermal growth factor receptor (Homo sapiens) (UniProt P00533). Put plainly: Inhibition of EGFR phosphorylation in growth factor-stimulated HUVEC at 3 uM after 24 hrs.
For data set [4], the target named is Tyrosine-protein kinase receptor Tie-1 (Homo sapiens) (UniProt P35590). Put plainly: Inhibition of TIE-1 phosphorylation in growth factor-stimulated HUVEC at 3 uM after 24 hrs.
Data set [5] has as its target Tyrosine-protein kinase receptor UFO (Homo sapiens) (UniProt P30530). Description: Inhibition of AXL phosphorylation in growth factor-stimulated HUVEC at 3 uM after 24 hrs.
Data set [6] addresses T2, Vascular endothelial growth factor receptor 2 (Homo sapiens, UniProt P35968). Put plainly: Inhibition of VEGFR2 phosphorylation in growth factor-stimulated HUVEC at 3 uM after 24 hrs.
Data set [7] has as its target T3, Ephrin type-A receptor 6 (Homo sapiens) (UniProt Q9UF33).
T3 sequence (whole entry): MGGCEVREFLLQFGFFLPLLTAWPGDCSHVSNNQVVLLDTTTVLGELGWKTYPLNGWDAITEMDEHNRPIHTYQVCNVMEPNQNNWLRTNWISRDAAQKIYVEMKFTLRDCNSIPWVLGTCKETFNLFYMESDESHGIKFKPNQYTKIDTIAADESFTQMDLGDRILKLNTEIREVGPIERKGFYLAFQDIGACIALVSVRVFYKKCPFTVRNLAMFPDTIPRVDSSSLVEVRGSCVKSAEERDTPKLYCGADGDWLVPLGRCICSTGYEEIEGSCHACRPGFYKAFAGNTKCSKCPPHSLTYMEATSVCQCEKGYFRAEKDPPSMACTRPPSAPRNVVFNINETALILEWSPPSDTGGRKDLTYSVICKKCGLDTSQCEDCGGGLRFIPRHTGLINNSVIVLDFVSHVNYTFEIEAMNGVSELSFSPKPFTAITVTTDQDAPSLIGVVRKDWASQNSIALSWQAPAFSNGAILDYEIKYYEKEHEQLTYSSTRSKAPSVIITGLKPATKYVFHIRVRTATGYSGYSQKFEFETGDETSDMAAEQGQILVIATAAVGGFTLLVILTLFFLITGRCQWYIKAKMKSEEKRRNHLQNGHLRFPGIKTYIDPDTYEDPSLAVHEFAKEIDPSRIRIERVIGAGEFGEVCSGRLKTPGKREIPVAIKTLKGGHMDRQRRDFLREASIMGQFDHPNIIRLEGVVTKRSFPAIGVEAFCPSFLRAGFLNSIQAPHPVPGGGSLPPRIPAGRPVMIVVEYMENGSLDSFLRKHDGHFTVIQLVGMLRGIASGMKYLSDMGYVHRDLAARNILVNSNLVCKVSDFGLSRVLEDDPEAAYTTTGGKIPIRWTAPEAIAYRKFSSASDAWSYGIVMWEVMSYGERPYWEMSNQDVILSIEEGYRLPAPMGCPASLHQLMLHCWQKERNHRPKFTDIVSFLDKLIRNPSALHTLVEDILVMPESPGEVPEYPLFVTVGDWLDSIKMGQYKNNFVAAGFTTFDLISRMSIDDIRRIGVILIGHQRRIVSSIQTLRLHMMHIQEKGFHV
Description: Inhibition of EPHA6 phosphorylation in growth factor-stimulated HUVEC at 3 uM after 24 hrs.

The target in data set [8] is Tyrosine-protein kinase transmembrane receptor ROR2 (Homo sapiens) (UniProt Q01974). Put plainly: Inhibition of ROR2 phosphorylation in growth factor-stimulated HUVEC at 3 uM after 24 hrs.
Sequence of Tyrosine-protein kinase transmembrane receptor ROR2 (Homo sapiens) (Q01974 whole entry): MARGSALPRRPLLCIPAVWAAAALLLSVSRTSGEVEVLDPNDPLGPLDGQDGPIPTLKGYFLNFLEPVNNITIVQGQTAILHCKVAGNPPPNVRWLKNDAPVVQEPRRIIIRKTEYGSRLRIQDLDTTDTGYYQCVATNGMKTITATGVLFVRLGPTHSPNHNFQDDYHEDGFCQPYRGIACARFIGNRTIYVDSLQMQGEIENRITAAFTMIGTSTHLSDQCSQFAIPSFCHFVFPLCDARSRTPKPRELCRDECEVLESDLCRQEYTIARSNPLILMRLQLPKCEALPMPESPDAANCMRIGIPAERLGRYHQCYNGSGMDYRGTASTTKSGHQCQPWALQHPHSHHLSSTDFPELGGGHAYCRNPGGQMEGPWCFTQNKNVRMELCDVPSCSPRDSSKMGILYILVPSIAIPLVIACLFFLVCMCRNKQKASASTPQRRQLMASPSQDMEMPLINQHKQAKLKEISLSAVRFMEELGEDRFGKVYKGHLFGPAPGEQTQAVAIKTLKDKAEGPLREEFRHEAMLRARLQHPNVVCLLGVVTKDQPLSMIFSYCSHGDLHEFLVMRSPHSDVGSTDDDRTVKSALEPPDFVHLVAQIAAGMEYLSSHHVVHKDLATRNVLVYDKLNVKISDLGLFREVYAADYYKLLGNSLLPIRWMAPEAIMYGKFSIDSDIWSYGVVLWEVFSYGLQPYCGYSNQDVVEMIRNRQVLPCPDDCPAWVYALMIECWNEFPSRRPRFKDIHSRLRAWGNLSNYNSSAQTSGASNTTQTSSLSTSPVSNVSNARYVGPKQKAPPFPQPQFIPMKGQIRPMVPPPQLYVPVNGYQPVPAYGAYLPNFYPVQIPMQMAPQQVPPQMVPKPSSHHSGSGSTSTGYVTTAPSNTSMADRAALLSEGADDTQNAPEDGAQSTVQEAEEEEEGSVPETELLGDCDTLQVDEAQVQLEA
Data set [9] has as its target T2, Vascular endothelial growth factor receptor 2. Put plainly: Inhibition of human recombinant VEGFR2.
Data set [10] deals with HUVEC. Put plainly: cells. Particulars: Homo sapiens, 24 h.
The target of data set [11] is Vascular endothelial growth factor receptor 1 (Homo sapiens) (UniProt P17948). Put plainly: Inhibition of VEGFR1 phosphorylation in growth factor-stimulated HUVEC.
Sequence of Vascular endothelial growth factor receptor 1 (Homo sapiens) (P17948 whole entry): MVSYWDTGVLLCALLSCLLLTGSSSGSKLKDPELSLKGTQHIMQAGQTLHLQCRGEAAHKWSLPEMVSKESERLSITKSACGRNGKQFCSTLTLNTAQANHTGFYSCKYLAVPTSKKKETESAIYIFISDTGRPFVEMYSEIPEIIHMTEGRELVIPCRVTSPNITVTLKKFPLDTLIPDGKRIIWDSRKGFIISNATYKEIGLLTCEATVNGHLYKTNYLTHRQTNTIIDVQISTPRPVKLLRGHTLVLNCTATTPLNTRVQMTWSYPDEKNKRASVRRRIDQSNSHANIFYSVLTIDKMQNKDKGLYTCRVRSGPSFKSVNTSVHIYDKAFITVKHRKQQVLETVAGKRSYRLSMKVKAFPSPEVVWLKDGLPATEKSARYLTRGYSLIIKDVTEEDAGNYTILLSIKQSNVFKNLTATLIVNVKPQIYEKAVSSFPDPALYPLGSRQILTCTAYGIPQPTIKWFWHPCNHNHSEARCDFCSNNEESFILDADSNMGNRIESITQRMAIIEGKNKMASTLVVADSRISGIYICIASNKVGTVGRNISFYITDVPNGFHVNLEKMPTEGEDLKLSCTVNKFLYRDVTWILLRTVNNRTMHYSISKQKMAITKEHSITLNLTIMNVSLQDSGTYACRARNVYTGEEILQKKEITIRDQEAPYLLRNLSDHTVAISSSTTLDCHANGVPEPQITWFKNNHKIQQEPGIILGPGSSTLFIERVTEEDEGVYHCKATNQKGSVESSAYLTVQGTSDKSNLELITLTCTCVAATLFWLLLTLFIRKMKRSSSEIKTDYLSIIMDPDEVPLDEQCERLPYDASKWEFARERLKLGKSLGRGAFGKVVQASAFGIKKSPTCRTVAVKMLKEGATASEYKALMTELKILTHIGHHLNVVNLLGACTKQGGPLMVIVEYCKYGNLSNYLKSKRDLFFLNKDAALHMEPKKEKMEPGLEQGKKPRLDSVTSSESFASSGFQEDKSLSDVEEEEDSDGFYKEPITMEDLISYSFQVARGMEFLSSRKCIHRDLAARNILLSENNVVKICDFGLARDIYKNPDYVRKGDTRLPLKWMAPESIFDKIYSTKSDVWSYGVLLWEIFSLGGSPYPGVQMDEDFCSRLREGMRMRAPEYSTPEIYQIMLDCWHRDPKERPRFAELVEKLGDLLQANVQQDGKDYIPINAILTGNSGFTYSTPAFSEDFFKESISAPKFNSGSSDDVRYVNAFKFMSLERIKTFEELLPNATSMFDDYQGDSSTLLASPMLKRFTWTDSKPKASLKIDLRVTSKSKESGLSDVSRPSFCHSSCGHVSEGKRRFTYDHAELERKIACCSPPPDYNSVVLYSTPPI
For data set [12], the system named is HUVEC. Put plainly: Cytostatic activity against HUVEC assessed as decrease in metabolic activity at 1.5 uM after 24 hrs by MTT assay relative to control. It is filed as ADME, cell-based. Details: scale not given: the % may be the effect or the level left. Particulars: human. An outline of the steps:
(§1)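 Primary HUVEC (passage ≤5) seeded at 20,000 cells/cm² in complete medium; after 24 h, exposed to test agent (0–100 µM) in RPMI 1640 + 2% heat-inactivated FCS for 24 h. MTT 0.4 mg/mL, 37 °C for 3 h; formazan dissolved in DMSO, absorbance read at 570/630 nm. Expressed as % variation vs untreated medium; mean ± SD, n = 3 in triplicate.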

The subject of data set [13] is HUVEC. Put plainly: Cytotoxicity against HUVEC assessed as decrease in cell viability at 1 to 100 uM after 24 hrs by Hoechst 33258 staining method. It is filed as cell-based. The following applies: human. An outline of the steps:
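HUVEC seeded at 20,000 cells/cm²; after 24 h, treated with test agent (0–100 µM) in RPMI 1640 + 2% FCS for 24 h. Cells lysed by freezing at −80 °C, lysates incubated with Hoechst 33258 for 1 h with agitation. Fluorescence read at ex 360/em 460 nm; expressed as % variation vs untreated; mean ± SD, n = 3 in triplicate.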

In data set [14] the test system is HUVEC. Description: Cytostatic activity against HUVEC assessed as decrease in metabolic activity after 24 hrs by MTT assay. It is filed as ADME, cell-based, Homo sapiens. An outline of the steps: as §1
In data set [15] the test system is HUVEC. Description: Cytostatic activity against HUVEC assessed as decrease in metabolic activity at 100 uM after 24 hrs by MTT assay relative to control. It is filed as ADME, cell-based. More on the design: scale not given: the % may be the effect or the level left. Particulars: human. An outline of the steps: as §1

T2 sequence (P35968 whole entry): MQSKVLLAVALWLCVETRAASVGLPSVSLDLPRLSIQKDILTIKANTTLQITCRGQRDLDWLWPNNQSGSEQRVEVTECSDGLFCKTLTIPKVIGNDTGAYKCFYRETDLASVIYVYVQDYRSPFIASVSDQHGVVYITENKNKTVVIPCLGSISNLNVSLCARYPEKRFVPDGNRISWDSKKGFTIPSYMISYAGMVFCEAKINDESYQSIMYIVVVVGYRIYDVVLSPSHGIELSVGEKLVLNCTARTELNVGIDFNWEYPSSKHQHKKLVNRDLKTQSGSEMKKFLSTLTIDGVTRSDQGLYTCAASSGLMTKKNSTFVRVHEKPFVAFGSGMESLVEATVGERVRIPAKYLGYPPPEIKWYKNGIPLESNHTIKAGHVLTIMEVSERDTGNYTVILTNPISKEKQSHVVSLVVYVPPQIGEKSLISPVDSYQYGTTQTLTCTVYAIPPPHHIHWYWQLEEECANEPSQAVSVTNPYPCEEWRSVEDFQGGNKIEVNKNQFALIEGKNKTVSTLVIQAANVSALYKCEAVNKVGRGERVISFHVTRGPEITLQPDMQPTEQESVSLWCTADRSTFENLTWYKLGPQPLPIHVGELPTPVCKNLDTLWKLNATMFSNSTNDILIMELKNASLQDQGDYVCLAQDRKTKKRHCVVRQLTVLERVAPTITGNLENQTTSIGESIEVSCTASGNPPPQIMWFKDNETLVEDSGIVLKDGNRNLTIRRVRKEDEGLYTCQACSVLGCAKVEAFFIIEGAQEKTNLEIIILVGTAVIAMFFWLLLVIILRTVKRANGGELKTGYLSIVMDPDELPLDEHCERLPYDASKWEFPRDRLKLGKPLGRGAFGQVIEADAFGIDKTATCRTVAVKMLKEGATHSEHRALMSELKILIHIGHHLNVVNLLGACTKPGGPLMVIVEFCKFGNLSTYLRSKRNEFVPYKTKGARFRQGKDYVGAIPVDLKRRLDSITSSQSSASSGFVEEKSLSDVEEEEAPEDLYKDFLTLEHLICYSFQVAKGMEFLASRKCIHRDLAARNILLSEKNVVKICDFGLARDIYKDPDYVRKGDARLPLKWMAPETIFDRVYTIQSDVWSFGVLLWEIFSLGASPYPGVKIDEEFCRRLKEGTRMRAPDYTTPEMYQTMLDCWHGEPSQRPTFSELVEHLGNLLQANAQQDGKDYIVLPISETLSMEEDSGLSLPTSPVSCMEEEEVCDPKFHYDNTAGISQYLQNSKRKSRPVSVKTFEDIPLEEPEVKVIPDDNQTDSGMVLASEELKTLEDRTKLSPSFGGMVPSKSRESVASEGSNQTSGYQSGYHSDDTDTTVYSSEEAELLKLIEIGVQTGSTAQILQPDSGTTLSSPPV
Sequence of Tyrosine-protein kinase receptor UFO (Homo sapiens) (P30530 whole entry): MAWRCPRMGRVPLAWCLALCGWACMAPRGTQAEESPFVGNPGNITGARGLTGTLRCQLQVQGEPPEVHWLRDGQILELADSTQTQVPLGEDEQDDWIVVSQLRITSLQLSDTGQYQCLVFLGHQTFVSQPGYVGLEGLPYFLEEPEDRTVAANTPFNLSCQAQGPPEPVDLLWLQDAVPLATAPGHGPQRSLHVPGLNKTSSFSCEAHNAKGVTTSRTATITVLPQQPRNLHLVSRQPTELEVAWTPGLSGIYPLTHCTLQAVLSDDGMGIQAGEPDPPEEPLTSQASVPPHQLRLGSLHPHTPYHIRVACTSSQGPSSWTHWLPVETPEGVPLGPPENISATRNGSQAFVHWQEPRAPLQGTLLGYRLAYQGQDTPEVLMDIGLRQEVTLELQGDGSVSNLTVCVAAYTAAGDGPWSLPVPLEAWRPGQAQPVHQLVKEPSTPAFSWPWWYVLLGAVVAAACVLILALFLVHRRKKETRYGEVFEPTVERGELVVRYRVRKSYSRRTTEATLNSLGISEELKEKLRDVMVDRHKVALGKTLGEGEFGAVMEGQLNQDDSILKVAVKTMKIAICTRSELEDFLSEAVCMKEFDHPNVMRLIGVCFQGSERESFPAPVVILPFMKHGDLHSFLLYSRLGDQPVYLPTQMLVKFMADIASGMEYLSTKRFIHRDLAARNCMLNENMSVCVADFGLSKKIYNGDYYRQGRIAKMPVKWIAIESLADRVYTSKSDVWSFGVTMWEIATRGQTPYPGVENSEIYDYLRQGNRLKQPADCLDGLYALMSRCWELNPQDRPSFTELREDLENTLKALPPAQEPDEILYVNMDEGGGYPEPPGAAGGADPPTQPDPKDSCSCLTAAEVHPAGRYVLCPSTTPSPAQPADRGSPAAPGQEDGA

As for `O=c1[nH]c(CN2CCCCC2)nc2cc(-c3cn(Cc4ccccc4)c4ccccc34)sc12` [listing 1 of 2 here], the inhibition result in data set [1], in [2], in data set [3], in data set [4], in data set [5] and in [6] was “Active” each time. Also, the inhibition result in [7] and in data set [8] was “Active” in each case.

Take `O=c1[nH]c(CN2CCCCC2)nc2cc(-c3cn(Cc4ccccc4)c4ccccc34)sc12` [listing 2 of 2 here]: in data set [9], the 50% inhibitory concentration (IC50) worked out at 2250 nM.

On to `CCN(CC)CCNC(=O)c1c(C)[nH]c(/C=C2\C(=O)Nc3ccc(F)cc32)c1C` [SUNITINIB], for which it took 645 nM to reach a half-maximal effect in the data set on HUVEC [10] (EC50). The inhibition entry in data set [11] was “Active”.

As to `O=C(O)C(O)C(O)C(=O)O.O=c1[nH]c(CN2CCCCC2)nc2cc(-c3cn(Cc4ccccc4)c4ccccc34)sc12`, the Activity was 9% in the data set on HUVEC [12]; “Non-toxic” in the data set with HUVEC [13]; “Dose-dependent effect” in the data set on HUVEC [14] (human, huvec); 51% with HUVEC [15]. Besides, the EC50 with HUVEC [10] is 31 nM; in the data set with HUVEC [14] (Homo sapiens, HUVEC), 12000 nM.
